Among the data in ChEMBL document CHEMBL3352338, “Development and biological evaluation of potent and selective c-KIT(D816V) inhibitors” (J Med Chem, 2014) are IC50, inhibition and Activity values, retold here.

In general, IC50 refers to the concentration at which inhibition is half-maximal.

Assay [1] has as its target Phosphatidylinositol 4,5-bisphosphate 3-kinase catalytic subunit alpha isoform (Homo sapiens, UniProt P42336). Kind of assay: Inhibition of PI3Kalpha (unknown origin).
Assay [2] can be described thus: Cell cycle arrest in human HMC-1.2 cells assessed as accumulation at sub-G1 phase after 24 hrs by flow cytometric analysis. It is filed as functional, cell-based. Summed up: (§1)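 HMC-1.2 cells exposed to increasing concentrations for 24 h; cell cycle distribution (SubG1/G1 fraction) measured by flow cytometry.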
Assay [3] in a line: Cell cycle arrest in human HMC-1.2 cells assessed as accumulation at G1 phase after 24 hrs by flow cytometric analysis. The format is functional, cell-based. An outline of the steps: as §1
The nature of assay [4]: Induction of apoptosis in human HMC-1.2 cells assessed as apoptotic cells at 5 uM after 48 hrs by TUNEL staining (reference value: 0.849%). The format is functional.

Sequence of Phosphatidylinositol 4,5-bisphosphate 3-kinase catalytic subunit alpha isoform (P42336 whole entry, canonical isoform): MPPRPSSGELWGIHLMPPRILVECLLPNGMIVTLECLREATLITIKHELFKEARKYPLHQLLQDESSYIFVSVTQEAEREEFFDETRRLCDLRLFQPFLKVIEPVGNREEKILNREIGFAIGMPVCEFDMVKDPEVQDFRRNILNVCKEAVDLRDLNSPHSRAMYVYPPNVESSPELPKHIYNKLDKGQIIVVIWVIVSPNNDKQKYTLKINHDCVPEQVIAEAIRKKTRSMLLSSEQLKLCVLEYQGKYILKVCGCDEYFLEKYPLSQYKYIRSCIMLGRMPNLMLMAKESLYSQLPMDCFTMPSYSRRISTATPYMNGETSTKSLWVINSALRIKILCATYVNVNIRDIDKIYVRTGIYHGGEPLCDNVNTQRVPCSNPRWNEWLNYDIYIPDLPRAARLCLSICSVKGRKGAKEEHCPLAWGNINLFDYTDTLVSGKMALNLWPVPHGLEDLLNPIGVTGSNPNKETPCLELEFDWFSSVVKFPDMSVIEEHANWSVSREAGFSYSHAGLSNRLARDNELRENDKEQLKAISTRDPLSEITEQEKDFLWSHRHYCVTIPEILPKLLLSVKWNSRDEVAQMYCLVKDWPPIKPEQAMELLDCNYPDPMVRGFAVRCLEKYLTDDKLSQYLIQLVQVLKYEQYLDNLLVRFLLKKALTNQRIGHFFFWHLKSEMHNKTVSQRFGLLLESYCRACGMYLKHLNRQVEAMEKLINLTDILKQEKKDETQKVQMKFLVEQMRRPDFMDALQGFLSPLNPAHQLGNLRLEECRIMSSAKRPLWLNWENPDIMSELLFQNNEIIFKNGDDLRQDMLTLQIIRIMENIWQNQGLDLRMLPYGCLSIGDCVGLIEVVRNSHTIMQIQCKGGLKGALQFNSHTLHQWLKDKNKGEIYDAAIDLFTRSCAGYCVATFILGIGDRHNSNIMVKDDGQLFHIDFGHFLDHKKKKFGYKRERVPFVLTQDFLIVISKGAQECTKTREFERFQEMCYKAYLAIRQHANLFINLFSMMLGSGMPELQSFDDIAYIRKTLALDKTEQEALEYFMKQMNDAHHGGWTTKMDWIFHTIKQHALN

With `COc1ccc(-c2cnc3[nH]cc(-c4ccc(OC)c(OC)c4)c3c2)cc1OC`, in assay [1], the IC50 is more than 10 µM. Also, the inhibition result in assay [2] and in assay [3] was “Dose-dependent effect” each time. Also, the Activity in assay [4] was determined as 69.9%.
